Assay outcomes: PubChem BioAssay, several laboratories
Pf gametocyte = inhibitors of late stage P. falciparum gametocyte viability. P. falciparum stage V gametocytes, ATP luminescence, 24 h. inhibition, % at 10.9 µM. 150,000 tested, 0.065% active;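 active = inhibition above the mean plus 3 SD of compounds within the control limits, set per campaign, cut at about 38% in these data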;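 also: 0% = DMSO wells and 100% = medium only without gametocytes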
zVAD death inh = L929 zVAD cell death inhibition; L929 zVAD necroptosis rescue, ATP luminescence, 24 h; with zVAD 60 µM; viability rescue, % at 10 µM; 220,000 tested, 0.38% active; AID 1377;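 active = activation, scaled between plate controls, above about 75%, limit read from the data; inactive = activation under that limit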;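 also: 0% = zVAD with DMSO and 100% = DMSO alone without zVAD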
TNF necrop inh = inhibitors of TNF-alpha induced necroptosis in Jurkat FADD-/- cells; AID 463075; Jurkat FADD-/- TNF necroptosis rescue, ATP luminescence, 24 h; 0 = TNF only, 100 = no-TNF cells; activation (protection from cell death), % at 10 µM; 220,000 tested, 0.068% active;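 active = activation, meaning protection from cell death, of at least 50% relative to plate controls; inactive = activation below 50%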;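 also: necroptosis triggered by 40 ng/mL TNF-alpha added together with compound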
Wee1 degr inh = human Wee1 degradation inhibition, primary screen | AID 1321 | P30291 | HeLa Luc-Wee1K328M stability, luciferase luminescence; 100% = proteasome inhibitor MG132 effect | reporter increase, % at 5 µM | 220,000 tested, 1.2% active;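 active = activation above the mean of all tested compounds plus 3 SD, set per screening run, cut at about 8.8% in these data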;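 also: cells exposed to compound for 20 h before luminescence read; 0% = DMSO alone and 100% = MG132 at 30 µM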
Calpain2 inh = inhibitors of pig calpain II. purified calpain II, fluorogenic peptide substrate, 30 min. inhibition, % at 16 µM. 220,000 tested, 0.37% active;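 active = inhibition above about 50%, limit read from the data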
RBBP9 inh = inhibitors of human serine hydrolase RBBP9. O75884. recombinant RBBP9, FP-Rh probe fluorescence polarization. inhibition, % at 7.94 µM. 220,000 tested, 0.2% active. AID 1515;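 active = inhibition above the campaign mean of all tested compounds plus 3 SD, cut at about 14% in these data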;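 also: plate controls were DMSO wells with RBBP9 for no effect and wells lacking RBBP9 protein for full effect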
Target sequence (O75884 whole entry, looked up): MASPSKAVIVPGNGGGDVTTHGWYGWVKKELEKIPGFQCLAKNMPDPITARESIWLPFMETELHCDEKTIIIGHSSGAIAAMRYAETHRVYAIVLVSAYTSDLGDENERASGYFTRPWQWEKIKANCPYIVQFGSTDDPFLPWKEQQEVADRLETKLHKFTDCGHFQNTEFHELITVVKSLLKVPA
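System: RBBP9 protein / Buffer or medium: Tris/NaCl buffer pH 8.0 with 0.1% Pluronic / Probe or stimulus: Serine-hydrolase probe FP-Rh, 375 nM pre-mixing / Dosing: 7.94 µM single dose, 0.794% DMSO / Times: enzyme-compound preincubation 30 min, then probe labeling 45 min, 25 °C / Technique: fluorescence polarization (mP), excitation 525 nm, emission 598 nm / Replication: singlicate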
Starred values were filed as active, the others as inactive. The list is not random: actives were taken first. Their share in the collection is about 2.1%.

What do the screens show for `O=C(CSc1ccccc1)NCc1ccccn1`?
zVAD death inh: 0; TNF necrop inh: 2; Wee1 degr inh: -1; Calpain2 inh: 1; RBBP9 inh: -6

How did COc1ccc(/C(C)=N/NC(=S)NCCc2ccccc2)cc1 do in these assays?
Pf gametocyte: 39*; zVAD death inh: 0; TNF necrop inh: -5; Wee1 degr inh: 0; Calpain2 inh: 21; RBBP9 inh: 4

How did O=C1c2ccccc2C(=O)N1CNc1ccccc1 do in these assays?
zVAD death inh: 0; TNF necrop inh: -1; Wee1 degr inh: 14*; Calpain2 inh: -5; RBBP9 inh: 6

Results for CCOCCCNC(=O)C1CCC(CNS(=O)(=O)c2ccc(Cl)cc2)CC1 (stereo not drawn) ?
Pf gametocyte: -18; zVAD death inh: 0; TNF necrop inh: 0; Wee1 degr inh: -2; Calpain2 inh: 54*; RBBP9 inh: -6

What do the screens show for `CCOC(=O)c1nc(-c2ccc(OC)c(OC)c2)no1`?
Pf gametocyte: 8; zVAD death inh: 0; TNF necrop inh: 1; Wee1 degr inh: 3; Calpain2 inh: -20; RBBP9 inh: -6

Results for Cc1c(C(=O)OC(C)C)sc(N)c1C(=O)OC(C)C ?
Pf gametocyte: 11; zVAD death inh: 1; TNF necrop inh: 2; Wee1 degr inh: 1; Calpain2 inh: 8; RBBP9 inh: 3

How did CCC(C)NC(=O)CS(=O)Cc1nc(-c2ccccc2C)oc1C (stereo not drawn) do in these assays?
zVAD death inh: 1; TNF necrop inh: 0; Wee1 degr inh: 1; Calpain2 inh: 5; RBBP9 inh: -8

Results for Cc1c(C(=O)/C=C/N(C)C)nnn1-c1ccc(F)c(Cl)c1 ?
Pf gametocyte: -2; zVAD death inh: 1; TNF necrop inh: 2; Wee1 degr inh: 10*; Calpain2 inh: 17; RBBP9 inh: -5

Results for Cc1ccc(OCC(=O)NNC(=O)C(C)Sc2ncnc3sc(C)c(C)c23)cc1 (stereo not drawn) ?
Pf gametocyte: 3; zVAD death inh: 0; TNF necrop inh: -4; Wee1 degr inh: -3; Calpain2 inh: 91*; RBBP9 inh: -3

Results for Cc1cccc(Nc2nc(-c3ccncc3)cs2)c1 ?
zVAD death inh: -2; TNF necrop inh: 3; Wee1 degr inh: 0; Calpain2 inh: 15; RBBP9 inh: -8

What do the screens show for `Cc1ccc(S(=O)(=O)CCC(=O)Nc2ccc3nc(C)sc3c2)cc1`?
Pf gametocyte: -11; zVAD death inh: 3; TNF necrop inh: -3; Wee1 degr inh: 11*; Calpain2 inh: 14; RBBP9 inh: -11

How did Clc1ccccc1-c1nc2nc3ccccc3nc2n1-c1ccc2c(c1)OCO2 do in these assays?
Pf gametocyte: 2; zVAD death inh: 7; TNF necrop inh: 0; Wee1 degr inh: -2; Calpain2 inh: -24; RBBP9 inh: -5

How did COc1ccc(S(=O)(=O)N2CCC(C(=O)NCc3ccccn3)CC2)cc1C do in these assays?
Pf gametocyte: -1; zVAD death inh: -1; TNF necrop inh: -3; Wee1 degr inh: 1; Calpain2 inh: -6; RBBP9 inh: -5

How did COc1ccc(OC(=O)CN2C(=O)C3C4CCC(C4)C3C2=O)cc1 (stereo not drawn) do in these assays?
Pf gametocyte: 4; zVAD death inh: 0; TNF necrop inh: 0; Wee1 degr inh: 0; Calpain2 inh: 11; RBBP9 inh: 4

What do the screens show for `COc1ccc(OC)c(/C=C2\SC(=S)N(C(C(=O)O)c3ccccc3)C2=O)c1` (stereo not drawn)?
Pf gametocyte: 1; zVAD death inh: 0; TNF necrop inh: 2; Wee1 degr inh: 9.7*; Calpain2 inh: 32; RBBP9 inh: -1

What do the screens show for `CCCC12CN3CCN(CC(C3)/C1=N\NC(=O)c1ccccc1N)C2`?
zVAD death inh: 0; TNF necrop inh: 2; Wee1 degr inh: 3; Calpain2 inh: -216; RBBP9 inh: -1

What do the screens show for `O=[N+]([O-])c1ccc(O)c(C2=NNC(c3ccccc3F)C2)c1` (stereo not drawn)?
Pf gametocyte: -13; zVAD death inh: 2; TNF necrop inh: -6; Wee1 degr inh: 9.6*; Calpain2 inh: -5; RBBP9 inh: -1

Results for NC(=O)CNC(=O)c1ccc(Cl)cc1 ?
Pf gametocyte: 1; zVAD death inh: 1; TNF necrop inh: 1; Wee1 degr inh: 9.1*; Calpain2 inh: -14; RBBP9 inh: 4
